Assay outcomes deposited in PubChem by several laboratories.
BAP1 inh – inhibitors of BAP1 deubiquitinase, primary screen, biochemical, Ub-AMC fluorescence, kinetic; Ubiquitin carboxyl-terminal hydrolase BAP1 (Homo sapiens), Q92560; AID 436, 2006; activity remaining (% of control), % at 20 µM; recombinant BAP1, Ub-AMC hydrolysis fluorescence kinetic; active compounds read low; actives 0.48% (n = 72,000);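 active means activity remaining at or below 50% of control, provided the compound also passes the data quality filters; inactive means the rest, including low values that fail the filters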
JNK3 blocker – JNK3 kinase activity inhibitors, primary screen, biochemical, human, purified enzyme | Mitogen-activated protein kinase 10 (Homo sapiens), P53779 | HTS | inhibition, % at 8 µM | actives 0.61% (n = 60,000); in the data active means inhibition above about 17%
E coli RNAP – E. coli RNAP inhibitors, biochemical | DNA-directed RNA polymerase subunit beta (Escherichia coli (strain K12)), P0A8V2 | inhibition, %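 (tested at 10 µM)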 | AID 559, 2006 | E. coli RNA polymerase, fluorescence transcription assay | actives 0.2% (n = 62,000); in the data active means inhibition above about 20%
SF1 activator – activators of human SF-1, primary screen, cell-based, CHO-K1, Gal4-SF-1 LBD, luciferase luminescence; Steroidogenic factor 1 (Homo sapiens), Q13285; CHO-K1 Gal4-SF-1 LBD luciferase reporter; % increase over DMSO SF-1-specific signal; activation, % at 10 µM; actives 1.9% (n = 65,000); AID 522, 2006;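 active means activation above the mean activation of all tested compounds plus 3 SD, cut at about 50% in these data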
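System: CHO-K1 cells with Gal4–hSF-1 LBD chimera plus Gal4-driven luciferase; quantity: 4,000 CHO-K1 cells per well; compound: one dose, 10 µM compound, 1% DMSO; times: 20 h compound treatment, 37 °C; measured by: SteadyLite luciferase luminescence; read-out: percent activation versus DMSO; benchmarks: DMSO and mock-transfected background; replicates: one test per compound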
RORA act – activators of orphan receptor RORA, primary screen, cell-based, luminescence. CHO-K1 Gal4-RORA LBD luciferase reporter; percent increase over mock-subtracted basal signal. activation, % at 10 µM. actives 1.5% (n = 65,000);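 active means activation above the mean of all tested compounds plus 3 SD, cut at about 49% in these data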
Target sequence (P35398 whole entry, looked up, the tested form may be a part): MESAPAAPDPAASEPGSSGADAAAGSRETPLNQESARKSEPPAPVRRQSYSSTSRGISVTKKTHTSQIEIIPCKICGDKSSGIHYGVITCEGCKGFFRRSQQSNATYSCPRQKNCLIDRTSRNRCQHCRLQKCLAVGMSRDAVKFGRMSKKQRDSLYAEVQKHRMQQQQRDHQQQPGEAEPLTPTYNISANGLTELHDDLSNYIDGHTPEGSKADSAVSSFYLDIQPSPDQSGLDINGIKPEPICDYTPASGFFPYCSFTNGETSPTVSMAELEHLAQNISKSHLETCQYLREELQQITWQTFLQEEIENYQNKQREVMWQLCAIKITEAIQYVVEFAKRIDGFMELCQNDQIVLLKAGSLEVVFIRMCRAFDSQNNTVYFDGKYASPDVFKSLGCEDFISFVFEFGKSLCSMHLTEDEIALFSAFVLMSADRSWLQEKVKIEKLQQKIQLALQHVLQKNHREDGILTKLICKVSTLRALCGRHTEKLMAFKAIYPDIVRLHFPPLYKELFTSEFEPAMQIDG
Of the large screens only hits and unclear results are named; the others gave an inactive call. This is a sample that favours compounds with a hit; in the whole collection about 3.2% have one here.

O=C(O)C1CCN(S(=O)(=O)c2ccc(Oc3ccccc3)cc2)CC1	none
N#C/C(=C(\O)c1ccco1)c1ccccn1	JNK3 blocker 18.5
Cc1ccc(-n2c(CNc3ccc(F)cc3)nnc2SCC(=O)N2CCCC2)cc1	E coli RNAP 36.4
O=C(Nc1nnc(CCc2ccccc2)s1)c1ccco1	RORA act 54
CC(C)(C)C(=O)N=C1SC2CS(=O)(=O)CC2N1c1ccc2c(c1)OCO2 (stereo not drawn)	none
COc1cccc(-c2nc(-c3ccccc3)no2)c1	none
CCc1ccc(NC(=O)Nc2cccs2)cc1	none
O=C(C1COc2ccccc2O1)N1CCCC1 (stereo not drawn)	none (no result: JNK3 blocker, SF1 activator, RORA act)
Cc1nn(-c2ccccc2)c2sc(C(=O)OCN3C(=O)c4ccccc4C3=O)cc12	BAP1 inh 46.8
CC1CN(c2ncnc3c2cnn3-c2ccc(Cl)cc2)CC(C)O1 (stereo not drawn)	SF1 activator 75, RORA act 67
O=c1c(Oc2ccccc2)coc2cc(O)ccc12	none (no result: JNK3 blocker, E coli RNAP, SF1 activator, RORA act)
Cc1nn(-c2ccccn2)c2c1-c1nc(N)ncc1CC2	RORA act 51 (not shown: BAP1 inh)
COc1cccc(-c2noc(-c3cccnc3)n2)c1	RORA act 86.1
Cc1ccc(-c2nc(-c3cccnc3)no2)cc1	SF1 activator 55.5
O=C(Nc1ccc2c(c1)OCCO2)c1ccc(Br)o1	SF1 activator 59
O=C(Nc1cccc(-c2cn3cccnc3n2)c1)c1ccc(Br)o1	none (no result: JNK3 blocker)
CC#CCOC(=O)c1c(C)nc2sc3c(c2c1N)CCC(O)C3 (stereo not drawn)	none (no result: JNK3 blocker, E coli RNAP, SF1 activator, RORA act)
CC(C)CC(=O)Nc1cccc(-c2nc3ccccc3o2)c1	none
CCCOC(=O)c1c(N)sc2c1CCC2	none (no result: E coli RNAP)
O=C1CN(C(=O)c2ccccc2F)c2ccccc2N1	none
CN(C)CC(C(=O)c1ccccc1)c1ccccc1 (stereo not drawn)	none
O=C(Nc1ccc(NC(=O)c2ccco2)nc1)c1cccnc1	SF1 activator 55
COc1ccc2c(c1)-c1ccccc1S(=O)(=O)N2C(C)=O	E coli RNAP 28.7
Cc1cc(Nc2ccc(F)c(Cl)c2)n2nc(C)nc2n1	none
Cc1ccccc1Nc1nn2c(=O)c3ccccc3nc2s1	JNK3 blocker 25.7, SF1 activator 72.9
Cc1ccc2nc(NC(=O)C3CCCN(S(=O)(=O)c4cccnc4)C3)sc2c1 (stereo not drawn)	none
N#Cc1c(-c2ccco2)nc(SCC(=O)Nc2cccc(Cl)c2)[nH]c1=O	JNK3 blocker 25.1
Cc1csc2nc(CSc3nc4ccccc4o3)cn12	SF1 activator 61.3 (no result: E coli RNAP)
O=C(Nc1cccc(-c2nnc(-c3ccccc3)o2)c1)c1ccc(Br)o1	SF1 activator 67 (not shown: BAP1 inh)
CCc1ccc2nc(NC(=O)c3cc(C)on3)sc2c1	SF1 activator 117, RORA act 69 (no result: E coli RNAP)
O=C(Nc1ccc(-c2noc(CCc3ccccc3)n2)cc1)c1ccco1	RORA act 72 (not shown: BAP1 inh)
COCCn1nnnc1C(c1ccc(OC)c(OC)c1)N1CCc2ccccc21 (stereo not drawn)	none
COCCOC(=O)C1=C(C)OC(N)=C(C#N)C1c1ccc2c(c1)OCO2 (stereo not drawn)	none
CCc1ccc(OC(=O)c2cccc(C(=O)OC)n2)cc1	none (no result: JNK3 blocker, E coli RNAP, SF1 activator, RORA act)
COc1ccc(C)cc1NC(=O)CN1CCN(S(=O)(=O)c2ccc(Cl)cc2)CC1	none
CCOC(=O)c1sc2nc(NC(=O)c3cccs3)sc2c1C	RORA act 60
O=C(c1ccco1)N1CCn2c1nc1ccccc12	RORA act 62.0
CCN(CC)c1ccc(-n2cc3c(=O)n(C)c(=O)n(C)c3c2)cc1	SF1 activator 55.5
O=C(Nc1nc2c(ccc3ccccc32)s1)c1ccco1	SF1 activator 63, RORA act 59
O=C(c1cccn2c(=O)c3cc(Cl)ccc3nc12)N1CCOCC1	none (no result: JNK3 blocker)
Cc1occc1C(=O)Nc1ccc2ccccc2c1	RORA act 120
COc1ccc(Nc2nc3ccccc3c(=O)s2)c(OC)c1	none
Cc1ccc2[nH]c(-c3cccc(N)c3)cc2c1	SF1 activator 51, RORA act 55 (no result: E coli RNAP)
CSCCC(Nc1ncnc2ccc(Br)cc12)C(=O)O (stereo not drawn)	JNK3 blocker 19.5
Cc1ccccc1-c1noc(-c2cccs2)n1	SF1 activator 53.1
CCOC(=O)CCC(NC(=O)c1ccc(NCN2C(=O)c3ccccc3C2=O)cc1)C(=O)OCC (stereo not drawn)	JNK3 blocker 27.8
Cc1ccc(-c2cn(S(=O)(=O)c3cccc4nsnc34)nc2N)cc1	none
CC(=NCc1cccnc1)C1=C(O)c2ccccc2C1=O	JNK3 blocker 37.0
CCCC(=O)Nc1cccc(-c2nc3ccccc3o2)c1	none
O=C(CSc1nnc(-c2ccc3c(c2)OCCO3)o1)N1CCCC1	SF1 activator 49.8
Cc1cc(C)cc(-n2nnc(C(=O)NCc3ccco3)c2N)c1	none
CC1(C)CC(=O)C=C(NCCN2CCN(C(=O)Nc3ccc(Cl)c(Cl)c3)CC2)C1	none
CCOC(=O)c1[nH]c2ccc(C)cc2c1N	SF1 activator 72.7
COC(=O)CSc1ccccc1C(=O)OC	none
Cc1ccc(C(=O)N2CCN(C)CC2)cc1S(=O)(=O)N1CCCCC1	none (no result: BAP1 inh, JNK3 blocker)
CC(NC(=O)CN1CCC(C(N)=O)CC1)c1ccccc1 (stereo not drawn)	none
O=C(NCCN1C(=O)C2C3C=CC(C3)C2C1=O)Nc1ccccc1 (stereo not drawn)	none
CC(C)(C)c1csc(NC(=O)c2ccc(Cl)s2)n1	SF1 activator 53, RORA act 54 (not shown: BAP1 inh, E coli RNAP)
CCOC(=O)c1sc2nc(CSc3nc4ccccc4n3CC)[nH]c(=O)c2c1C	none
Cc1csc(NC(=O)CSc2nnc(-c3ccoc3C)o2)n1	RORA act 61
CC(C)c1nnc(NC(=O)c2cccs2)s1	SF1 activator 104, RORA act 76
Cc1cccc(N2CCN(C(=O)c3ccc(Cl)c(S(=O)(=O)NCc4ccco4)c3)CC2)c1C	SF1 activator 53, RORA act 51
O=C(CCCOc1ccccc1)N1CCN(c2ccccn2)CC1	RORA act 55.7
Cc1csc(NC(=O)c2cnc3ccccn3c2=O)n1	SF1 activator 61
N#Cc1ccc(CSc2nnc(Nc3ccccc3)s2)cc1	none
O=C1NC2=C(C(=O)c3ccccc32)C(c2ccccc2)N1 (stereo not drawn)	JNK3 blocker 26.9
O=C(Nc1nccs1)c1ccc(Br)o1	JNK3 blocker 18, SF1 activator 65
O=C(O)c1ccc(Cl)c(S(=O)(=O)NCc2ccco2)c1	none
C=C(C)CSc1nncn1/N=C/c1ccc(OC)cc1	SF1 activator 55, RORA act 49
Cc1cccc(N2CCN(c3cc(C)nc4nnnn34)CC2C)c1 (stereo not drawn)	none
O=c1[nH]c2ccccc2nc1-c1cccs1	SF1 activator 54.2
C=CCNC(=O)C1CCN(c2nc(C)cc(-c3ccccc3)n2)CC1	SF1 activator 101.7
Cc1ccc(CCNC(=O)c2nnn(-c3cc(C)cc(C)c3)c2N)cc1	none
